Measurements reported in ChEMBL document CHEMBL1687745 (Antimicrob Agents Chemother, 2009).
Converted amounts (≈) assume the structure as drawn. The source made the active and inactive calls. No cut-off for these calls is given here.

What was measured:
Yersinia pestis [1] = experiment: Antibacterial activity against Yersinia pestis CO92 infected in C57BL/6 mouse assessed as protection against microbe-induced mortality at 10 mg/kg, ip for 5 days every 6 hrs administered 6 hrs post bacterial challenge measured after 15 days post infection; type: functional; settings: route intraperitoneal
Yersinia pestis [2] = experiment: Antimicrobial activity against Yersinia pestis by broth microdilution method; type: functional
Burkholderia cepacia = experiment: Antimicrobial activity against Burkholderia cepacia clinical isolate by broth microdilution method; type: functional
Method in brief: (§1)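 Broth microdilution. Log-phase cultures (5 × 10^5 CFU/ml) seeded in 96-well plates with compound from 0 to 20 µM or 1% DMSO control. Incubated at 37°C for 16 to 20 h. Growth read as absorbance at 600 nm.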

Klebsiella pneumoniae = experiment: Antimicrobial activity against Klebsiella pneumoniae 5657 by broth microdilution method; type: functional; method in brief: as §1
Staphylococcus aureus [3] = experiment: Antimicrobial activity against methicillin-resistant Staphylococcus aureus 1094 by broth microdilution method; type: functional
Staphylococcus aureus [4] = experiment: Antimicrobial activity against Staphylococcus aureus ATCC 25923 by broth microdilution method; type: functional; method in brief: as §1
[5] = test system: Mycolicibacterium smegmatis; experiment: Antimicrobial activity against Mycobacterium smegmatis 700009 by broth microdilution method; type: functional; method in brief: as §1
Bacillus anthracis [6] = experiment: Protection against Bacillus anthracis Sterne spores induced cell death in mouse J774A1 cells assessed as live viable cells at 10 uM by Sytox green dye staining assay relative to untreated control; type: functional, J774.A1
Bacillus pumilus = experiment: Antimicrobial activity against Bacillus pumilus clinical isolate by broth microdilution method; type: functional; method in brief: as §1
Staphylococcus aureus [7] = experiment: Antibacterial activity against MBX 1090 resistant Staphylococcus aureus NCTC8325 isolates selected on 10 to 12 days of serial passage through MBX 1090; type: functional
Method in brief: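 Eight independent S. aureus NCTC8325 cultures were grown with compound at 0.125× to 128× MIC. Each day, cells were passaged from the highest-concentration well still showing >50% of untreated growth, for up to 20 days. Colonies isolated from resistant cultures were confirmed by MIC assay.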

Bacillus anthracis [8] = experiment: microbe, parasite or virus in culture; settings: Ames
Burkholderia mallei = experiment: Antimicrobial activity against Burkholderia mallei ATCC 23344 by broth microdilution method; type: functional
[9] = Cytotoxicity against human HeLa cells after 3 days by MTS assay in presence of 10% fetal calf serum; type: cell-based
[10] = Cytotoxicity against mouse J774A1 cells assessed as live viable cells at 10 uM by Sytox green dye staining assay relative to untreated control; type: cell-based, J774.A1; settings: read-out: Activity
Method in brief: (§2)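 J774A.1 macrophages, not infected, treated with 1% DMSO control or compound at 10 µM. Sytox green (impermeant to live cells) added for 15 min at 37°C. Cells centrifuged, washed twice in complete medium containing antibiotics, and analysed by flow cytometry for percent live and dead cells.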

Bacillus anthracis [11] = experiment: Protection against Bacillus anthracis Sterne spores induced cell death in mouse J774A1 cells assessed as dead cells at 10 uM by Sytox green dye staining assay relative to untreated control; type: functional, J774.A1
Enterococcus faecalis [12] = experiment: Antimicrobial activity against Enterococcus faecalis 29212 clinical isolate by broth microdilution method; type: functional
Bacillus subtilis [13] = experiment: Inhibition of DNA synthesis in Bacillus subtilis BD54 at 5 X MIC by [3H]thymidine incorporation assay; type: functional, organism-based
Method in brief: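 Precursors were [methyl-3H]thymidine (DNA), [5-3H]uridine (RNA), L-[4,5-3H]leucine (protein) and N-acetyl-D-[1-3H]glucosamine (cell wall). Samples taken over time, precipitated with equal volume of ice-cold 20% TCA, filtered on glass fibre, and counted. cpm plotted against time.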

[14] = test system: Mycolicibacterium smegmatis; experiment: Antimicrobial activity against Mycobacterium smegmatis 19420 by broth microdilution method; type: functional; method in brief: as §1
Bacillus anthracis [15] = experiment: Antimicrobial activity against Bacillus anthracis Sterne vegetative cells by broth microdilution method; type: functional
Enterococcus faecalis [16] = experiment: Antimicrobial activity against vancomycin-resistant Enterococcus faecalis ATCC 51575 by broth microdilution method; type: functional
Bacillus subtilis [17] = experiment: Effect on bacterial membrane permeability in Bacillus subtilis BD54 upto 10 times MIC using DiSC3 fluorescent dye staining based fluorimetric assay; type: functional, organism-based
Method in brief: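 B. subtilis BD54 grown in LB to OD600 0.4–0.5, washed, and resuspended to OD600 0.1 in 5 mM HEPES pH 7.4 with 20 mM glucose. Loaded with 1 µM DiSC3(5) for 10 min at room temperature, then 100 mM KCl added. […] Fluorescence read at 5 min (ex 622, em 670 nm). DNP 200 µg/ml positive control; mean ± SD of 8 wells.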

HeLa = experiment: Effect on cell membrane integrity in human HeLa cells assessed as lactate dehydrogenase release at 32 times MIC against Staphylococcus aureus by CytoTox ONE homogenous membrane integrity assay; type: cell-based
Method in brief: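 Confluent HeLa cells in DMEM treated for 1 h with a range of compound concentrations, 1% DMSO final. […] LDH activity in the supernatant measured by a membrane-integrity kit.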

Bacillus anthracis [18] = experiment: Antimicrobial activity against Bacillus anthracis Vollum clinical isolate by broth microdilution method; type: functional
Bacillus anthracis [19] = experiment: microbe, parasite or virus in culture; settings: Ames; remark: listed apart in the source
[20] = test system: Mycolicibacterium smegmatis; experiment: Antimicrobial activity against Mycobacterium smegmatis 35798 by broth microdilution method; type: functional; method in brief: as §1
Enterococcus faecium = experiment: Antimicrobial activity against vancomycin-resistant Enterococcus faecium B42762 by broth microdilution method; type: functional
Brevibacillus brevis = experiment: Antimicrobial activity against Bacillus brevis clinical isolate by broth microdilution method; type: functional; method in brief: as §1
Escherichia coli = experiment: Antimicrobial activity against Escherichia coli J53 clinical isolate by broth microdilution method; type: functional
Bacillus anthracis [21] = experiment: Antibacterial activity against Bacillus anthracis Ames spores infected in C57BL/6 mouse assessed as mouse survival rate at 10 mg/kg, ip for 5 days every 6 hrs administered 6 hrs post bacterial challenge measured up to 20 days post infection; type: functional; settings: route intraperitoneal
Bacillus anthracis [22] = experiment: Antimicrobial activity against Bacillus anthracis Ames by broth microdilution method in presence of 10% fetal calf serum; type: functional
Bacillus subtilis [23] = experiment: Antimicrobial activity against Bacillus subtilis clinical isolate by broth microdilution method; type: functional
Staphylococcus aureus [24] = experiment: Antimicrobial activity against methicillin-resistant Staphylococcus aureus clinical isolate by broth microdilution method; type: functional
Bacillus anthracis [25] = experiment: Inhibition of spore germination in Bacillus anthracis Sterne spores at MIC after 4 hrs; type: functional, organism-based
[26] = test system: Burkholderia thailandensis; experiment: Antimicrobial activity against Burkholderia thailandensis by broth microdilution method; type: functional
Priestia megaterium = experiment: Antimicrobial activity against Bacillus megaterium clinical isolate by broth microdilution method; type: functional
[27] = test system: Burkholderia pseudomallei; experiment: Antimicrobial activity against Burkholderia pseudomallei DD503 by broth microdilution method; type: functional
Bacillus licheniformis = experiment: Antimicrobial activity against Bacillus licheniformis clinical isolate by broth microdilution method; type: functional
Enterococcus faecalis [28] = experiment: Antimicrobial activity against Enterococcus faecalis clinical isolate by broth microdilution method; type: functional; method in brief: as §1
Pseudomonas aeruginosa = experiment: Antimicrobial activity against Pseudomonas aeruginosa PAO1 by broth microdilution method; type: functional; method in brief: as §1
J774.A1 = experiment: Cytotoxicity against mouse J774A1 cells assessed as dead cells at 10 uM by Sytox green dye staining assay relative to untreated control; type: cell-based; settings: j774.a1, 10 µM; method in brief: as §2
Staphylococcus aureus [29] = experiment: Antimicrobial activity against Staphylococcus aureus by broth microdilution method; type: functional; method in brief: as §1
Staphylococcus aureus [30] = experiment: Antibacterial activity against Staphylococcus aureus Smith infected in Swiss Webster mouse assessed as assessed as protection against microbe-induced mortality at 10 mg/kg, iv administered as single dose 15 mins post bacterial challenge measured 48 hrs post infection; type: functional
Method in brief: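 Swiss Webster mice (n = 10/group) were challenged i.p. with 8.3 × 10^8 CFU. After 15 min they received a single i.v. dose in 10% dimethyl acetamide–5% dextrose in water (pH 4.0), alongside vehicle and daptomycin (10 mg/kg) controls. Survival was followed for 48 h.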

Bacillus subtilis [31] = experiment: Disruption of bacterial membrane permeability in Bacillus subtilis BD54 using DiSC3 fluorescent dye staining based fluorimetric assay; type: functional, organism-based
Method in brief: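 B. subtilis BD54 was grown in LB to OD600 0.4–0.5, washed and resuspended to OD600 0.1 in 5 mM HEPES pH 7.4 with 20 mM glucose. Cells were loaded with 1 µM DiSC3(5) for 10 min at room temperature, then 100 mM KCl was added. […] Fluorescence (ex 622/em 670 nm) was read after 5 min in eight wells per condition. DNP at 200 µg/ml served as positive control.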

c1cc2cc(-c3ccc(-c4cc5ccc(C6=NCCN6)cc5[nH]4)cc3)[nH]c2cc1C1=NCCN1
survival at 10 mg/kg (Yersinia pestis [1]): 90% | MIC (Yersinia pestis [2]): 3.4 µg/mL (≈ 7.65 µM) | MIC (Burkholderia cepacia): > 20 µg/mL | MIC (Klebsiella pneumoniae): 3.8 µg/mL (≈ 8.55 µM) | MIC (Staphylococcus aureus [3]): 0.2 µg/mL (≈ 0.45 µM) | MIC (Staphylococcus aureus [4]): 0.1 µg/mL (≈ 0.225 µM) | MIC [5]: 0.1 µg/mL (≈ 0.225 µM) | Activity (Bacillus anthracis [6]): 77% | MIC (Bacillus pumilus): < 0.1 µg/mL | MIC (Staphylococcus aureus [7]): Active | MBC (Bacillus anthracis [8]): 0.7 µg/mL (≈ 1.57 µM) | MIC (Bacillus anthracis [8]): 0.3 µg/mL (≈ 0.675 µM) | MIC (Burkholderia mallei): 1.7 µg/mL (≈ 3.82 µM) | CC50 at 72 h [9]: 3 µg/mL | viability at 10 µM [10]: 94% | Activity (Bacillus anthracis [11]): 22% | MIC (Enterococcus faecalis [12]): 0.2 µg/mL (≈ 0.45 µM) | inhibition (Bacillus subtilis [13]): Active | MIC [14]: < 0.1 µg/mL | MIC (Bacillus anthracis [15]): 0.7 µg/mL (≈ 1.57 µM) | MIC (Enterococcus faecalis [16]): 0.1 µg/mL (≈ 0.225 µM) | Activity (Bacillus subtilis [17]): Active | Activity (HeLa): Non-toxic | MIC (Bacillus anthracis [18]): 0.3 µg/mL (≈ 0.675 µM) | MBC (Bacillus anthracis [19]): 0.4 µg/mL (≈ 0.9 µM) | MIC [20]: < 0.1 µg/mL | MIC (Enterococcus faecium): < 0.1 µg/mL | MIC (Brevibacillus brevis): 0.7 µg/mL (≈ 1.57 µM) | MIC (Escherichia coli): 0.7 µg/mL (≈ 1.57 µM) | survival at 10 mg/kg (Bacillus anthracis [21]): 100% | MIC (Bacillus anthracis [22]): 1.1 µg/mL | MIC (Bacillus subtilis [23]): 0.2 µg/mL (≈ 0.45 µM) | MIC (Staphylococcus aureus [24]): 0.3 µg/mL (≈ 0.675 µM) | inhibition (Bacillus anthracis [25]): inactive | MIC [26]: 21 µg/mL (≈ 47.2 µM) | MIC (Priestia megaterium): 0.3 µg/mL (≈ 0.675 µM) | MIC [27]: 1.7 µg/mL (≈ 3.82 µM) | MIC (Bacillus licheniformis): 0.7 µg/mL (≈ 1.57 µM) | MIC (Enterococcus faecalis [28]): 0.2 µg/mL (≈ 0.45 µM) | MIC (Pseudomonas aeruginosa): 7.5 µg/mL (≈ 16.9 µM) | Activity (J774.A1): 5% | MIC (Staphylococcus aureus [29]): 0.3 µg/mL (≈ 0.675 µM) | survival at 10 mg/kg (Staphylococcus aureus [30]): 80%

O=[N+]([O-])c1ccc(O)c([N+](=O)[O-])c1
Activity (Bacillus subtilis [31]): Active
